# Data as given in ChEMBL document CHEMBL4350961, “Discovery of Pyrrolo[3,2- d]pyrimidin-4-one Derivatives as a New Class of Potent and Cell-Active Inhibitors of P300/CBP-Associated Factor Bromodomain” (J Med Chem, 2019).
# Assays:
# MEF [1] = test: Effect on Zfp551 gene expression in MEF cells at 2.5 uM measured after 48 hrs by RNA-sequencing analysis relative to control; format: functional, Mus musculus
# Procedure, shortened: (§1)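 Mouse embryonic fibroblasts treated 48 h; negative-control enantiomer at 2.5 µM, DMSO as blank. Total RNA extracted with TRIzol, checked by NanoDrop, then RNA-seq with n = 3 per set. Genes called changed at >1.5-fold with p < 0.05 against blank.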
# MEF [2] = test: Effect on Tnnt2 gene expression in MEF cells at 2.5 uM measured after 48 hrs by RNA-sequencing analysis relative to control; format: functional, Mus musculus; procedure, shortened: as §1
# MEF [3] = test: Effect on Dlx4 gene expression in MEF cells at 2.5 uM measured after 48 hrs by RNA-sequencing analysis relative to control; format: functional, Mus musculus; procedure, shortened: as §1
# MEF [4] = test: Effect on Ttbk1 gene expression in MEF cells at 2.5 uM measured after 48 hrs by RNA-sequencing analysis relative to control; format: functional, Mus musculus; procedure, shortened: as §1
# MEF [5] = test: Effect on Guca1a gene expression in MEF cells at 2.5 uM measured after 48 hrs by RNA-sequencing analysis relative to control; format: functional, Mus musculus; procedure, shortened: as §1
# MEF [6] = test: Effect on Tnfsf15 gene expression in MEF cells at 2.5 uM measured after 48 hrs by RNA-sequencing analysis relative to control; format: functional, Mus musculus; procedure, shortened: as §1
# MEF [7] = test: Effect on Nr4a3 gene expression in MEF cells at 2.5 uM measured after 48 hrs by RNA-sequencing analysis relative to control; format: functional, Mus musculus; procedure, shortened: as §1
# MEF [8] = test: Effect on Plekhg4 gene expression in MEF cells at 2.5 uM measured after 48 hrs by RNA-sequencing analysis relative to control; format: functional, Mus musculus; procedure, shortened: as §1
# MEF [9] = test: Effect on Slc26a7 gene expression in MEF cells at 2.5 uM measured after 48 hrs by RNA-sequencing analysis relative to control; format: functional, Mus musculus; procedure, shortened: as §1
# MEF [10] = test: Effect on Aatk gene expression in MEF cells at 2.5 uM measured after 48 hrs by RNA-sequencing analysis relative to control; format: functional, Mus musculus; procedure, shortened: as §1
# MEF [11] = test: Effect on Pkdrej gene expression in MEF cells at 2.5 uM measured after 48 hrs by RNA-sequencing analysis relative to control; format: functional, Mus musculus; procedure, shortened: as §1
# MEF [12] = test: Effect on Mpz gene expression in MEF cells at 2.5 uM measured after 48 hrs by RNA-sequencing analysis relative to control; format: functional, Mus musculus; procedure, shortened: as §1
# MEF [13] = test: Effect on Acod1 gene expression in MEF cells at 2.5 uM measured after 48 hrs by RNA-sequencing analysis relative to control; format: functional, Mus musculus; procedure, shortened: as §1
# MEF [14] = test: Effect on Tfap4 gene expression in MEF cells at 2.5 uM measured after 48 hrs by RNA-sequencing analysis relative to control; format: functional, Mus musculus; procedure, shortened: as §1
# MEF [15] = test: Effect on Erv3 gene expression in MEF cells at 2.5 uM measured after 48 hrs by RNA-sequencing analysis relative to control; format: functional, Mus musculus; procedure, shortened: as §1
# MEF [16] = test: Effect on Slitrk6 gene expression in MEF cells at 2.5 uM measured after 48 hrs by RNA-sequencing analysis relative to control; format: functional, Mus musculus; procedure, shortened: as §1
# MEF [17] = test: Effect on Myh3 gene expression in MEF cells at 2.5 uM measured after 48 hrs by RNA-sequencing analysis relative to control; format: functional, Mus musculus; procedure, shortened: as §1
# MEF [18] = test: Effect on Dmrta2 gene expression in MEF cells at 2.5 uM measured after 48 hrs by RNA-sequencing analysis relative to control; format: functional, Mus musculus; procedure, shortened: as §1
# MEF [19] = test: Effect on Gm36718 gene expression in MEF cells at 2.5 uM measured after 48 hrs by RNA-sequencing analysis relative to control; format: functional, Mus musculus; procedure, shortened: as §1
# [20] = molecular target: Histone acetyltransferase KAT2B (Homo sapiens, UniProt Q92831); test: Binding affinity to human N-terminal His-tagged PCAF by isothermal titration calorimetry
# Sequence of Histone acetyltransferase KAT2B (Q92831 whole entry): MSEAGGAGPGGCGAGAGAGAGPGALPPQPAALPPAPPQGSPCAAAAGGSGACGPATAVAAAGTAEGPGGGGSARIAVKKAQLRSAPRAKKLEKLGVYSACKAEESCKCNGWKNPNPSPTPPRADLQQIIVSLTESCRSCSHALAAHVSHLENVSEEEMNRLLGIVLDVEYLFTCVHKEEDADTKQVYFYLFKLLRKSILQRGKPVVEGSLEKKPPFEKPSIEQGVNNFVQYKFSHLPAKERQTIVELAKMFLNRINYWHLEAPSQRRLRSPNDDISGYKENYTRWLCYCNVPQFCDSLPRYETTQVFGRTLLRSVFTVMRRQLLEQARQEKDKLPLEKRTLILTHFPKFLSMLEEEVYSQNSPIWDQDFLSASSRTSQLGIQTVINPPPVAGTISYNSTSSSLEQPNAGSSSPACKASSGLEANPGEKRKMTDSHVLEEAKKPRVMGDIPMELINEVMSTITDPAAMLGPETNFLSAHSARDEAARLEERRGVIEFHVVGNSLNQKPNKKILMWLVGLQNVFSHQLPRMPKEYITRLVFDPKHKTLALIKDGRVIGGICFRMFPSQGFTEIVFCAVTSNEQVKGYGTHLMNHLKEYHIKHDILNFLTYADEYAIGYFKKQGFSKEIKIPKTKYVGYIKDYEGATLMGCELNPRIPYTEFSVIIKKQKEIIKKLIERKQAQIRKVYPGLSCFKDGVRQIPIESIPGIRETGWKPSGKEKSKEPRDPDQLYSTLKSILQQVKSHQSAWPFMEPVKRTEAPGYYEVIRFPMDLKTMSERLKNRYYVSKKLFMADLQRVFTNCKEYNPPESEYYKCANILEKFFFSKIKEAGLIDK
# MEF [21] = test: Effect on Klk9 gene expression in MEF cells at 2.5 uM measured after 48 hrs by RNA-sequencing analysis relative to control; format: functional, Mus musculus; procedure, shortened: as §1
# MEF [22] = test: Effect on Snhg11 gene expression in MEF cells at 2.5 uM measured after 48 hrs by RNA-sequencing analysis relative to control; format: functional, Mus musculus; procedure, shortened: as §1
# MEF [23] = test: Effect on Zfyve28 gene expression in MEF cells at 2.5 uM measured after 48 hrs by RNA-sequencing analysis relative to control; format: functional, Mus musculus
# Procedure, shortened: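 MEF cells treated for 48 h with test compound, with (S,S) enantiomer at 2.5 µM as negative control and DMSO as blank; total RNA (TRIzol, n = 3 per set) analysed by RNA-seq; genes counted as changed at >1.5-fold, p < 0.05, relative to blank control.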
# MEF [24] = test: Effect on Erbb3 gene expression in MEF cells at 2.5 uM measured after 48 hrs by RNA-sequencing analysis relative to control; format: functional, Mus musculus; procedure, shortened: as §1
# MEF [25] = test: Effect on Bmp3 gene expression in MEF cells at 2.5 uM measured after 48 hrs by RNA-sequencing analysis relative to control; format: functional, Mus musculus; procedure, shortened: as §1
# MEF [26] = test: Effect on Celsr1 gene expression in MEF cells at 2.5 uM measured after 48 hrs by RNA-sequencing analysis relative to control; format: functional, Mus musculus; procedure, shortened: as §1
# MEF [27] = test: Effect on S100a8 gene expression in MEF cells at 2.5 uM measured after 48 hrs by RNA-sequencing analysis relative to control; format: functional, Mus musculus; procedure, shortened: as §1
# MEF [28] = test: Effect on Hpgd gene expression in MEF cells at 2.5 uM measured after 48 hrs by RNA-sequencing analysis relative to control; format: functional, Mus musculus; procedure, shortened: as §1
# MEF [29] = test: Effect on H60b gene expression in MEF cells at 2.5 uM measured after 48 hrs by RNA-sequencing analysis relative to control; format: functional, Mus musculus; procedure, shortened: as §1
# MEF [30] = test: Effect on Gabra4 gene expression in MEF cells at 2.5 uM measured after 48 hrs by RNA-sequencing analysis relative to control; format: functional, Mus musculus; procedure, shortened: as §1
# MEF [31] = test: Effect on Icos gene expression in MEF cells at 2.5 uM measured after 48 hrs by RNA-sequencing analysis relative to control; format: functional, Mus musculus; procedure, shortened: as §1
# MEF [32] = test: Effect on Prrg3 gene expression in MEF cells at 2.5 uM measured after 48 hrs by RNA-sequencing analysis relative to control; format: functional, Mus musculus; procedure, shortened: as §1
# MEF [33] = test: Effect on Gabra3 gene expression in MEF cells at 2.5 uM measured after 48 hrs by RNA-sequencing analysis relative to control; format: functional, Mus musculus; procedure, shortened: as §1
# MEF [34] = test: Effect on Hkdc1 gene expression in MEF cells at 2.5 uM measured after 48 hrs by RNA-sequencing analysis relative to control; format: functional, Mus musculus; procedure, shortened: as §1
# MEF [35] = test: Effect on Srcin1 gene expression in MEF cells at 2.5 uM measured after 48 hrs by RNA-sequencing analysis relative to control; format: functional, Mus musculus; procedure, shortened: as §1
# MEF [36] = test: Effect on Pyhin1 gene expression in MEF cells at 2.5 uM measured after 48 hrs by RNA-sequencing analysis relative to control; format: functional, Mus musculus; procedure, shortened: as §1
# MEF [37] = test: Effect on LL6 gene expression in MEF cells at 2.5 uM measured after 48 hrs by RNA-sequencing analysis relative to control; format: functional, Mus musculus; procedure, shortened: as §1
# MEF [38] = test: Effect on Kcnk10 gene expression in MEF cells at 2.5 uM measured after 48 hrs by RNA-sequencing analysis relative to control; format: functional, Mus musculus; procedure, shortened: as §1
# MEF [39] = test: Effect on P2rx6 gene expression in MEF cells at 2.5 uM measured after 48 hrs by RNA-sequencing analysis relative to control; format: functional, Mus musculus; procedure, shortened: as §1
# MEF [40] = test: Effect on Unc5a gene expression in MEF cells at 2.5 uM measured after 48 hrs by RNA-sequencing analysis relative to control; format: functional, Mus musculus; procedure, shortened: as §1
Compound,fold change (FC) (MEF [1]),fold change (FC) (MEF [2]),fold change (FC) (MEF [3]),fold change (FC) (MEF [4]),fold change (FC) (MEF [5]),fold change (FC) (MEF [6]),fold change (FC) (MEF [7]),fold change (FC) (MEF [8]),fold change (FC) (MEF [9]),fold change (FC) (MEF [10]),fold change (FC) (MEF [11]),fold change (FC) (MEF [12]),fold change (FC) (MEF [13]),fold change (FC) (MEF [14]),fold change (FC) (MEF [15]),fold change (FC) (MEF [16]),fold change (FC) (MEF [17]),fold change (FC) (MEF [18]),fold change (FC) (MEF [19]),Kd [20] [nM],also measured
CN1C[C@H](Nc2nc3cc[nH]c3c(=O)n2C)C[C@H](c2ccc3c(c2)OCCO3)C1,>1.5,>1.5,>1.5,>1.5,>1.5,>1.5,>1.5,>1.5,>1.5,>1.5,>1.5,>1.5,>1.5,>1.5,>1.5,>1.5,>1.5,>1.5,>1.5,78,fold change (FC) (MEF [21]): >1.5; fold change (FC) (MEF [22]): >1.5; fold change (FC) (MEF [23]): >1.5; fold change (FC) (MEF [24]): >1.5; fold change (FC) (MEF [25]): >1.5; fold change (FC) (MEF [26]): >1.5; fold change (FC) (MEF [27]): >1.5; fold change (FC) (MEF [28]): >1.5; fold change (FC) (MEF [29]): >1.5; fold change (FC) (MEF [30]): >1.5; fold change (FC) (MEF [31]): >1.5; fold change (FC) (MEF [32]): >1.5; fold change (FC) (MEF [33]): >1.5; fold change (FC) (MEF [34]): >1.5; fold change (FC) (MEF [35]): >1.5; fold change (FC) (MEF [36]): >1.5; fold change (FC) (MEF [37]): >1.5; fold change (FC) (MEF [38]): >1.5; fold change (FC) (MEF [39]): >1.5; fold change (FC) (MEF [40]): >1.5
CN1C[C@@H](Nc2nc3cc[nH]c3c(=O)n2C)C[C@@H](c2ccc3c(c2)OCCO3)C1,>1.5,>1.5,>1.5,>1.5,>1.5,>1.5,>1.5,>1.5,>1.5,>1.5,>1.5,>1.5,>1.5,>1.5,>1.5,>1.5,>1.5,>1.5,>1.5,> 10000,fold change (FC) (MEF [21]): >1.5; fold change (FC) (MEF [22]): >1.5; fold change (FC) (MEF [23]): >1.5; fold change (FC) (MEF [24]): >1.5; fold change (FC) (MEF [25]): >1.5; fold change (FC) (MEF [26]): >1.5; fold change (FC) (MEF [27]): >1.5; fold change (FC) (MEF [28]): >1.5; fold change (FC) (MEF [29]): >1.5; fold change (FC) (MEF [30]): >1.5; fold change (FC) (MEF [31]): >1.5; fold change (FC) (MEF [32]): >1.5; fold change (FC) (MEF [33]): >1.5; fold change (FC) (MEF [34]): >1.5; fold change (FC) (MEF [35]): >1.5; fold change (FC) (MEF [36]): >1.5; fold change (FC) (MEF [37]): >1.5; fold change (FC) (MEF [38]): >1.5; fold change (FC) (MEF [39]): >1.5; fold change (FC) (MEF [40]): >1.5
